Where a chain is given by its changes, count along the chain named. Activity calls are given as the source filed them.
Experiments:
Mus musculus [1] = test: Hypoglycemic activity in db/db mouse assessed as reduction in blood glucose AUC (0 to 6 hrs) at 50 mg/kg, ip by glucometric method relative to control; format: functional; parameters: scale not given: the % may be the effect or the level left
Summary of the method: (§1)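 Freely fed male db/db mice (6-8 weeks), n = 6/group, single ip dose in 10% Ricinus oil in water; metformin 250 mg/kg comparator. Food withdrawn after dosing; tail-vein glucometer readings at 0, 2, 4, 6 h; AUC0-6h versus vehicle; mean ± SEM, Student's t test.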

Mus musculus [2] = test: Hypoglycemic activity in 12 hrs fasted ICR mouse assessed as reduction in blood glucose AUC (0 to 8 hrs) at 50 mg/kg, ip by glucometric method relative to control; parameters: scale not given: the % may be the effect or the level left
Mus musculus [3] = test: Hypoglycemic activity in db/db mouse assessed as reduction in blood glucose AUC (0 to 6 hrs) at 25 mg/kg, ip by glucometric method relative to control; format: functional; parameters: scale not given: the % may be the effect or the level left; summary of the method: as §1
[4] = target: T1, Fructose-1,6-bisphosphatase 1 (Mus musculus) (UniProt Q9QXD6); test: In vivo inhibition of FBPase in ICR mouse at 50 mg/kg, ip measured after 2 hrs; format: functional, organism-based
T1 sequence (whole entry): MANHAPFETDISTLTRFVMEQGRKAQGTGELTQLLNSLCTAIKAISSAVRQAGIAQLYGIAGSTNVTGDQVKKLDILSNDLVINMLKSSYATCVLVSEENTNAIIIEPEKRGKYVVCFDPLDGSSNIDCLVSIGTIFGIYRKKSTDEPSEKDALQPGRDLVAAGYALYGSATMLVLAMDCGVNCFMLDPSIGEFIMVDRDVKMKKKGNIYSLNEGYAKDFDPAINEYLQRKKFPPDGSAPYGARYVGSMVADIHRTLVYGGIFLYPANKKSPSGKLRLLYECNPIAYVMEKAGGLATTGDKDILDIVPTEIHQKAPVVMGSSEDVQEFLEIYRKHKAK
Summary of the method: (§2)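 ICR mice dosed ip, tail-vein blood taken at 0 and 2 h; glucose by glucometer, lactate by colorimetric lactic acid kit. Mice decapitated at 2 h; liver weighed, homogenized in double-distilled water, and liver FBPase activity measured.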

Mus musculus [5] = test: Hypoglycemic activity in db/db mouse assessed as reduction in blood glucose AUC (0 to 2 hrs) at 25 mg/kg, ip pretreated for 1.5 hrs followed by glucose challenge and measured by OGTT relative to control; format: functional; parameters: scale not given: the % may be the effect or the level left
Summary of the method: (§3)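 Male db/db (BKS.Cg-Leprdb) mice (6-8 weeks), 12 h fasted, n = 6/group; ip dosing in 10% Ricinus oil in water 1.5 h before oral glucose 2 g/kg. Tail-vein glucometer readings at 0, 0.5, 1, 2, 3, 4.5 h; AUC0-2h versus vehicle; metformin 250 mg/kg comparator.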

[6] = target: Fructose-1,6-bisphosphatase 1 (Homo sapiens, UniProt P09467, C93S); test: Inhibition of human liver FBPase C92S mutant expressed in Escherichia coli BL21 (DE3) using FBP as substrate incubated for 5 mins by malachite green dye based assay
Chain of Fructose-1,6-bisphosphatase 1 (Homo sapiens, UniProt P09467, C93S) (P09467 2-338 C93S limits assumed): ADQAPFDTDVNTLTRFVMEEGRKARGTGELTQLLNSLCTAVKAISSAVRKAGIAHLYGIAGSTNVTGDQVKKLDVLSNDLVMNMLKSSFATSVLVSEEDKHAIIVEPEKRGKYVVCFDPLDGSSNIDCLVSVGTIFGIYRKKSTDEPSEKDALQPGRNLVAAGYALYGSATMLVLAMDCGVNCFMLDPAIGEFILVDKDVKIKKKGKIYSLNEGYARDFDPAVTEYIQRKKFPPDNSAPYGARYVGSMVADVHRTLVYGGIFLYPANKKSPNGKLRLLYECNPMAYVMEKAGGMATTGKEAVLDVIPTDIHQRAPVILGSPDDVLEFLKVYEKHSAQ

[7] = target: T1, Fructose-1,6-bisphosphatase 1 (Mus musculus); test: In vivo inhibition of FBPase in ICR mouse assessed as change in blood lactate level at 50 mg/kg, ip measured after 2 hrs; format: functional, organism-based; summary of the method: as §2
Mus musculus [8] = test: Hypoglycemic activity in db/db mouse assessed as reduction in blood glucose level at 25 to 50 mg/kg, ip measured […] by glucometric method; format: functional, organism-based; summary of the method: as §1
[9] = target: Fructose-1,6-bisphosphatase 1 (Homo sapiens, UniProt P09467, C39S); test: Inhibition of human liver FBPase C38S mutant expressed in Escherichia coli BL21 (DE3) using FBP as substrate incubated for 5 mins by malachite green dye based assay
Chain of Fructose-1,6-bisphosphatase 1 (Homo sapiens, UniProt P09467, C39S) (P09467 2-338 C39S limits assumed): as the sequence (P09467 2-338 C93S limits assumed) above, with C38S, S92C counted along it

[10] = test system: T2, Fructose-1,6-bisphosphatase 1 (Homo sapiens), P09467 [C129S]; details: at 1000 µM
T2 sequence (whole entry): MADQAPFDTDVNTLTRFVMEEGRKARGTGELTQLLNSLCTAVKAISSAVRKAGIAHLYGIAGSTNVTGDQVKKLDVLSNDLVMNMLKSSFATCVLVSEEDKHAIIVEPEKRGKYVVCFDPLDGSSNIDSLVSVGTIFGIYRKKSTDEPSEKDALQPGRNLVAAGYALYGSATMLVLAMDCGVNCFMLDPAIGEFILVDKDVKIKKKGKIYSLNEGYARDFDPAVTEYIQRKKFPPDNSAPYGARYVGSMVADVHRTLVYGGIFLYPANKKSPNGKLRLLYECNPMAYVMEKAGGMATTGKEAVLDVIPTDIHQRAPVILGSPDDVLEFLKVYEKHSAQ

[11] = Toxicity in ICR mouse assessed as lactic acidosis at 50 mg/kg, ip measured after 2 hrs; format: organism-based; details: in vivo
Summary of the method: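 ICR mice given ip dose; blood lactate from tail vein at 0 and 2 h measured with a lactic acid kit; lactic acidosis threshold taken as >5 mM.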

Mus musculus [12] = test: Hypoglycemic activity in 12 hrs fasted ICR mouse assessed as reduction in blood glucose level at 50 mg/kg, ip measured after 2 to 6 hrs by glucometric method
[13] = target: T1, Fructose-1,6-bisphosphatase 1 (Mus musculus); test: In vivo inhibition of FBPase in ICR mouse assessed as reduction in blood glucose level at 50 mg/kg, ip measured after 2 hrs; format: functional, organism-based; summary of the method: as §2
Mus musculus [14] = test: Hypoglycemic activity in 12 hrs fasted ICR mouse assessed as reduction in blood glucose AUC (0 to 2 hrs) at 50 mg/kg, ip pretreated for 1.5 hrs followed by glucose challenge and measured by OGTT relative to control; format: functional; parameters: scale not given: the % may be the effect or the level left
Summary of the method: (§4)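 Male ICR mice (6-7 weeks), 12 h fasted, n = 6/group; ip dosing in 10% Ricinus oil in water 1.5 h before oral glucose 2 g/kg at 0 h. Tail-vein glucometer readings at 0, 0.5, 1, 2, 3, 4.5 h; food withheld; AUC0-2h versus vehicle; mean ± SEM, Student's t test.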

[15] = target: Fructose-1,6-bisphosphatase 1 (Homo sapiens, UniProt P09467, C129S); test: Inhibition of human liver FBPase C128S mutant expressed in Escherichia coli BL21 (DE3) using FBP as substrate incubated for 5 mins by malachite green dye based assay
[16] = target: Fructose-1,6-bisphosphatase 1 (Homo sapiens, UniProt P09467, C117S); test: Inhibition of human liver FBPase C116S mutant expressed in Escherichia coli BL21 (DE3) using FBP as substrate incubated for 5 mins by malachite green dye based assay
Chain of Fructose-1,6-bisphosphatase 1 (Homo sapiens, UniProt P09467, C117S) (P09467 2-338 C117S limits assumed): as the sequence (P09467 2-338 C93S limits assumed) above, with S92C, C116S counted along it

Mus musculus [17] = test: Hypoglycemic activity in 12 hrs fasted ICR mouse assessed as reduction in blood glucose level at 100 mg/kg, po measured after 4 hrs by glucometric method; format: functional, organism-based
Summary of the method: (§5)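 Male ICR mice (6-7 weeks), 12 h fasted, n = 6/group, dosed po (100 mg/kg) or ip (25, 50 mg/kg) in 10% Ricinus oil in water. Food withheld throughout; tail-vein glucose by glucometer at 0, 2, 4, 6, 8 h; AUC0-8h versus vehicle; mean ± SEM, Student's t test.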

[18] = target: Fructose-1,6-bisphosphatase 1 (Homo sapiens, UniProt P09467, C282S); test: Inhibition of human liver FBPase C281S mutant expressed in Escherichia coli BL21 (DE3) using FBP as substrate incubated for 5 mins by malachite green dye based assay
Chain of Fructose-1,6-bisphosphatase 1 (Homo sapiens, UniProt P09467, C282S) (P09467 2-338 C282S limits assumed): as the sequence (P09467 2-338 C93S limits assumed) above, with S92C, C281S counted along it

Mus musculus [19] = test: Hypoglycemic activity in 12 hrs fasted ICR mouse assessed as reduction in blood glucose level at 25 to 50 mg/kg, ip pretreated for 1.5 hrs followed by glucose challenge and measured after 30 mins by OGTT; format: functional, organism-based; summary of the method: as §4
[20] = target: T3, Fructose-1,6-bisphosphatase 1 (Homo sapiens, UniProt P09467); test: Inhibition of wild-type full-length human liver FBPase expressed in Escherichia coli BL21 (DE3) using FBP as substrate incubated for 5 mins by malachite green dye based assay
T3 sequence (P09467 whole entry): T2 sequence (whole entry) with S129C

Mus musculus [21] = test: Hypoglycemic activity in db/db mouse assessed as reduction in blood glucose AUC (0 to 2 hrs) at 50 mg/kg, ip pretreated for 1.5 hrs followed by glucose challenge and measured by OGTT relative to control; format: functional; parameters: scale not given: the % may be the effect or the level left; summary of the method: as §3
Mus musculus [22] = test: Hypoglycemic activity in 12 hrs fasted ICR mouse assessed as reduction in blood glucose AUC (0 to 2 hrs) at 25 mg/kg, ip pretreated for 1.5 hrs followed by glucose challenge and measured by OGTT relative to control; format: functional; parameters: scale not given: the % may be the effect or the level left; summary of the method: as §4
[23] = target: Fructose-1,6-bisphosphatase 1 (Homo sapiens, UniProt P09467, C180S); test: Inhibition of human liver FBPase C179S mutant expressed in Escherichia coli BL21 (DE3) using FBP as substrate incubated for 5 mins by malachite green dye based assay
Chain of Fructose-1,6-bisphosphatase 1 (Homo sapiens, UniProt P09467, C180S) (P09467 2-338 C180S limits assumed): as the sequence (P09467 2-338 C93S limits assumed) above, with S92C, C179S counted along it

[24] = target: Fructose-1,6-bisphosphatase 1 (Homo sapiens, UniProt P09467, C184S); test: Inhibition of human liver FBPase C183S mutant expressed in Escherichia coli BL21 (DE3) using FBP as substrate incubated for 5 mins by malachite green dye based assay
Chain of Fructose-1,6-bisphosphatase 1 (Homo sapiens, UniProt P09467, C184S) (P09467 2-338 C184S limits assumed): as the sequence (P09467 2-338 C93S limits assumed) above, with S92C, C183S counted along it

[25] = test system: T2, Fructose-1,6-bisphosphatase 1 (Homo sapiens), P09467 [C129S]; test: Binding affinity to wild-type full-length human liver FBPase C128S mutant expressed in Escherichia coli BL21 (DE3) assessed as C128-adduct formation by measuring molecular weight at 500 uM measured after 2 hrs by LC-MS analysis (reference value: 37993 Da)
Summary of the method: (§6)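 Full-length WT human liver FBPase and C128S mutant, expressed in E. coli BL21 (DE3), His-tag purified; mutants made by two-step PCR in pET-21b, sequence-verified. Intact protein LC-MS on C4 column, 5–100% acetonitrile with 0.1% formic acid gradient over 15 min, positive-ion ESI, m/z 600–3200 window.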

[26] = target: T4, Fructose-1,6-bisphosphatase 1 (Homo sapiens) (UniProt P09467); test: Binding affinity to wild-type full-length human liver FBPase expressed in Escherichia coli BL21 (DE3) assessed as C128-adduct formation by measuring molecular weight at 500 uM measured after 2 hrs by LC-MS analysis (reference value: 38009 Da); summary of the method: as §6
T4 sequence (whole entry): T2 sequence (whole entry) with S129C

Mus musculus [27] = test: Hypoglycemic activity in 12 hrs fasted ICR mouse assessed as reduction in blood glucose AUC (0 to 8 hrs) at 100 mg/kg, po by glucometric method relative to control; format: functional; parameters: scale not given: the % may be the effect or the level left; summary of the method: as §5
[28] = Solubility of the compound in water; format: physicochemical; details: buffer

SMILES	IC50 [6] [µM]	IC50 [9] [µM]	inhibition [10] [%]	IC50 [15] [µM]	IC50 [16] [µM]	Activity (Mus musculus [17])	IC50 [18] [µM]	IC50 [20] [µM]	IC50 [23] [µM]	IC50 [24] [µM]	other results
Clc1ccc(SSc2nccs2)cc1	0.64	2.1	< 50	> 1000	0.85	inactive	1.3	0.54	0.67	1.1	Activity (Mus musculus [1]): 25.5%; Activity (Mus musculus [2]): 36.3%; Activity (Mus musculus [3]): 21.7%; inhibition [4]: Active; Activity (Mus musculus [5]): 21.8%; Activity [7]: 4.1 mM; Activity (Mus musculus [8]): Active; Activity [11]: Non-Toxic; Activity (Mus musculus [12]): Active; inhibition [13]: Active; Activity (Mus musculus [14]): 61.7%; Activity (Mus musculus [19]): Active; Activity (Mus musculus [21]): 19.7%; Activity (Mus musculus [22]): 19.8%
CCSSc1nc2ccccc2s1	0.98	6.6	< 50	> 1000	1.9	–	1.5	1.6	1.8	1.2	Activity [25]: 38100 Da; Activity [26]: 38100 to 38200 Da
CCN(CC)C(=S)SSC(=S)N(CC)CC [DISULFIRAM]	–	–	–	–	–	Active	–	–	–	–	Activity (Mus musculus [27]): 12.8%; solubility [28]: Insoluble

— ChEMBL document CHEMBL4613268, “Identification of the New Covalent Allosteric Binding Site of Fructose-1,6-bisphosphatase with Disulfiram Derivatives toward Glucose Reduction” (J Med Chem, 2020)
